Reference: paper PMC12334608 (Nature Communications, 2025)
Where a chain is given by its changes, count along the chain named.

What was measured:
Format in all cases: biochemical, C. elegans
ACOX-1.1(R295Q) = biological target: T1, ACOX-1.1(R295Q) (Caenorhabditis elegans, UniProt O62140, R295Q); assay: Enzyme-coupled kinetic assay, ACOX-1.1
T1 sequence (O62140 1-674 R295Q): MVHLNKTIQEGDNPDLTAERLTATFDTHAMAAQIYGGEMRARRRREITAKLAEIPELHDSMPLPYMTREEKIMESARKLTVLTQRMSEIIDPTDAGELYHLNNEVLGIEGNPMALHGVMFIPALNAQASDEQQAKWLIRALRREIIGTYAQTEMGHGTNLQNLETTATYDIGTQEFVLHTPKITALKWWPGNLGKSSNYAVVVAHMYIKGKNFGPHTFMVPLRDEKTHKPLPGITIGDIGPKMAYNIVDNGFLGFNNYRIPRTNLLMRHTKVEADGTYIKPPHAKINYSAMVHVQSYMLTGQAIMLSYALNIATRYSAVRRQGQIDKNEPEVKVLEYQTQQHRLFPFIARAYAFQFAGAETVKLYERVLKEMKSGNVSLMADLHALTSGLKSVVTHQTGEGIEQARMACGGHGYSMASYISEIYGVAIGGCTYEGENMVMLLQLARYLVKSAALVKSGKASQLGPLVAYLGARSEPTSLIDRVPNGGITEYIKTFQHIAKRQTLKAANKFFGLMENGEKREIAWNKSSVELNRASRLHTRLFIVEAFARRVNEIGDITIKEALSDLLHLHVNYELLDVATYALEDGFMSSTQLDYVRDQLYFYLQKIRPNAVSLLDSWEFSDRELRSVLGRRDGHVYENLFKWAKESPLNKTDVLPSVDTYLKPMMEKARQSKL

ACOX-1.1(R536E) = assay: Enzyme-coupled kinetic assay, ACOX-1.1; conditions: 10 μM FAD, various ATP
Procedure, shortened: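 Coupled H2O2 assay on a plate reader using the mutant enzyme (250 nM final). […] Peroxide was coupled through 4-aminoantipyrine (0.82 mM final), phenol (10.6 mM final) and peroxidase, read at 500 nm. Substrate was 25 µM lauroyl-CoA in 50 mM Tris-HCl pH 7.5, 150 mM NaCl, 10 mM MgCl2. Initial rate was taken over a 30 s window at 25–26 °C.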

ACOX-1.1 = biological target: T2, ACOX-1.1 (Caenorhabditis elegans, UniProt O62140); assay: Analysis of enzyme activity; conditions: 10 μM FAD, 350 μM ATP
T2 sequence (O62140 1-674): T1 sequence (O62140 1-674 R295Q) with Q295R

## Nc1ncnc2c1ncn2[C@@H]1O[C@H](COP(=O)(O)OP(=O)(O)OP(=O)(O)O)[C@@H](O)[C@H]1O [ATP]
ACOX-1.1(R295Q)
  response of enzyme activity to ATP: do not respond to ATP
ACOX-1.1(R536E)
  response of enzyme activity to ATP: do not respond to ATP
ACOX-1.1
  effect on rate of product formation (HPLC): increases the rate of product formation
